Hits are enriched below; roughly 2.6% of the tested compounds scored in any of these assays.
FN deposition inh: fibronectin deposition inhibition; AH1F fibroblasts, Alexa488-fibronectin deposition fluorescence, overnight; inhibition, % at 12.6 µM; actives 0.086% (n = 350,000);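 active = mean inhibition across replicates of 30% or more, regardless of how many single replicates reach that level; inconclusive = mean under 30% yet at least half of replicates reach 30%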;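 also: positive control wells lacked labelled fibronectin entirely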
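Material: AH1F fibroblast monolayer depositing Alexa488-labelled fibronectin into matrix / Amount: 10000 AH1F cells per well / Signal: fluorescence 485/525 nm / Medium: DMEM, 2% serum / Compound: single dose, pinned / Incubation: 1 h cell adhesion before compound, then overnight fibronectin incubation / Reagent: Alexa488-FN, 24 nM final / Read-out: inhibition of fibronectin deposition signal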
S100A4 inh HTS: blocks human S100A4 binding to myosin IIA peptide; actives 0.14% (n = 360,000); P26447; inhibition, % at 10.7 µM; S100A4/TAMRA-MyoIIA peptide fluorescence polarization;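 active = mean inhibition of at least 70% across replicates, with every replicate also reaching that level; inconclusive = mean inhibition reaches 70% but some replicates fall short; inactive = mean inhibition below 70%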
Target sequence (P26447 whole entry, looked up): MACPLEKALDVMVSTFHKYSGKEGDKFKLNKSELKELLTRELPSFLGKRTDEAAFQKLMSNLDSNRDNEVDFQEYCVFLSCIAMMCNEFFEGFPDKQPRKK
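incubation = readout 5 min after mixing, signal stable up to 60 min | system = S100A4 monomer protein | buffer or medium = HEPES pH 7.2 with CaCl2, KCl, NaCl, DTT, Triton | benchmarks = neutral control DMSO, positive control TFP | also added = fluorescent myosin IIA peptide, 5 nM | compound dosing = one concentration per compound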
Env fusion inh: HIV envelope-mediated fusion inhibition; inhibition, % at 12.3 µM; HeLa-JRFL Env/CEM21 cell fusion, luciferase; actives 1.1% (n = 360,000);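 active = mean replicate inhibition score of at least 50 and every replicate individually at or above 50; inconclusive = only one of the two criteria met; inactive = mean below 50 and not all replicates reaching 50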;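 also: 0% = plate neutral controls and 100% = maraviroc near 300 nM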
Vif imaging: HIV Vif inhibition | HEK293T cells, Vif self-association by quenched fluorescence, imaging, 24 h | inhibition, % at 7.49 µM | actives 0.35% (n = 340,000); in the data active = inhibition above about 50%, passing the limit was not always enough; inconclusive = no clear call, values can overlap the other calls; inactive = below about 31%
miR-122 sensor: blocks miR-122 activity in Huh7 sensor cells. AID 602342. Huh7 miR-122 Renilla luciferase sensor, 48 h; neutral wells = 0, positive control = 100. actives 0.3% (n = 340,000). activation (reporter increase), % at 12.5 µM;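 active = mean replicate activation score at least 90 and every replicate individually at or above 90; inconclusive = only one of the two criteria met; inactive = neither criterion met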;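 also: higher luciferase means less miR-122 activity so hits act as miR-122 inhibitors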
Ecoli rRNA inh: inhibits bacterial ribosomal RNA function over humanized ribosomes; E. coli WT GFP vs humanized-ribosome RFP mutants, fluorescence, 24 h; stronger effect = lower value; DMSO median 0, no signal -100; GFP signal change (wild-type ribosome), % (test concentration not listed); AID 720706; actives 1.6% (n = 350,000);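 active = significant combined selectivity score with lowered wild-type GFP, culture density cut under 30%, mutant RFP and density less affected; inactive = any of these conditions unmet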
Numbers without * were called inactive; ? = inconclusive; . = no result shown; [ ] = remark or other dose.

SMILES | FN deposition inh | S100A4 inh HTS | Env fusion inh | Vif imaging | miR-122 sensor | Ecoli rRNA inh
O=C(/C=C/c1ccccc1O)c1ccc(Cl)cc1 | 0 | 9 | -24 | -4 | . | -60
COC(=O)C1(C(=O)OC)C[C@H](c2ccc(OC)cc2)N(Cc2ccccc2OC)[C@@H]1c1ccc(OC)cc1 | -3 | 14 | 38 | . | . | .
COc1ccc(NS(=O)(=O)c2ccc(OC)c3ccccc23)cn1 | . | . | . | -4 | 356* | .
CCCC#Cc1cnc2c(c1)C(=O)N([C@@H](C)CO)C[C@H](C)[C@@H](CN(C)C(=O)Cc1cccnc1)O2 | 1 | 0 | -2[16.7 µM] | . | 0[16.7 µM] | 3
COc1ccccc1-c1nc(SCC(=O)Nc2ccccc2F)n[nH]1 | 7 | 6 | 70* | -12 | . | -27*
C[C@H]1CN([C@@H](C)CO)C(=O)c2cccc(NS(=O)(=O)c3ccc(Cl)cc3)c2O[C@@H]1CN(C)Cc1ccc(C(F)(F)F)cc1 | -2 | 5 | 57*[16.7 µM] | . | 49[16.7 µM] | -1
O=C(Nc1ccc(C(=O)O)cc1)Nc1cccc([N+](=O)[O-])c1 | -4 | -5 | 4 | -1 | . | 11
Cc1cccc(-n2c(C)cc(C(=O)NC3CCCCC3)c2C)c1 | -1 | 5 | -19 | 1 | 10 | .
CO[C@@H]1CN(C)C(=O)c2ccc(NS(C)(=O)=O)cc2OC[C@@H](C)N(C(=O)C2CCOCC2)C[C@H]1C | -6 | 8 | 6[16.7 µM] | . | -4[16.7 µM] | 2
CC1C(=O)OC(c2ccc(Br)cc2)C(C)(C)C1=O (stereo not given) | -10 | 3 | -8 | 5 | . | -43*
CCOC(=O)c1c(C)[nH]c(C)c1C(=O)COC(=O)C1CC(=O)N(CCc2ccccc2)C1 (stereo not given) | 4 | -5 | -3 | 51* | -13 | -6
COCCn1c(=S)[nH]c2cc(C(=O)N3CCN(Cc4ccc5c(c4)OCO5)CC3)ccc2c1=O | 0 | . | 86* | -16 | 0 | .
Cc1ccc(S(=O)(=O)N(C)C[C@@H]2Oc3ccc(NS(=O)(=O)c4ccc(F)cc4)cc3C(=O)N([C@@H](C)CO)C[C@@H]2C)cc1 | . | . | 25[16.7 µM] | . | -8[16.7 µM] | -1
C/C=C/c1ccc([C@@H]2[C@H](CO)N(Cc3cncnc3)C23CN(C(=O)CC)C3)cc1 | . | 5 | . | . | . | 2
COC(=O)[C@@H]1[C@@H](CO)[C@@H]2Cn3c(ccc(C4=CCCCC4)c3=O)[C@@H]2N1C(=O)C1CCC1 | . | -5 | . | . | -1[16.7 µM] | -2
O=C(O)/C=C/C(=O)Nc1ccc(C(=O)c2ccccc2)cc1 | 0 | 3 | -7 | 4 | . | 15
CCOc1ccc2nc(NC(=O)CS(=O)(=O)c3ccc(C)cc3)sc2c1 | -2 | -1 | -165 | -6 | -2 | -26*
COC(=O)CC1C(=O)NCCN1C(=S)NC(=O)C(c1ccccc1)c1ccccc1 (stereo not given) | 0 | -7 | 45 | 3 | . | -26*
CSc1ccccc1NC(=O)C1CC(c2c(F)cccc2Cl)=NO1 (stereo not given) | 1 | -1 | 4 | -15 | 47 | -25*
CN(c1ccccc1)c1nc(-n2ccnc2)nc(-n2ccnc2)n1 | 44* | . | -76 | -9 | 17 | .
CC(=O)Oc1ccccc1C(=O)C=Cc1cccc([N+](=O)[O-])c1 | . | -2 | -247 | 4 | 25 | -45*
COc1ccc([C@@H]2[C@@H]3C(=O)N(C(C)(C)C)C(=O)[C@@H]3[C@]3(Cc4ccccc4)C(=O)N(c4cccc(F)c4)C(=O)N23)cc1 | 1 | 17 | 45 | -5 | 0 | 4
Cc1ccc(C(=O)N2CCC3(CC2)Oc2ccc(Cl)cc2C(=O)C32CC(c3cccnc3)=NO2)s1 (stereo not given) | -9 | -8 | -3 | 5 | 0 | -2
CC(C)c1nc(C(=O)N2CCc3c([nH]c4ccccc34)C2c2ccccn2)cs1 (stereo not given) | -15 | 5 | -11 | -6 | 13 | -30
CC1CCC(C(C)C)C(OC(=O)C[n+]2cc(-c3ccc(Cl)cc3)n3c2CCCCC3)C1 (stereo not given) | . | 4 | 60* | 1 | -1 | -59
SMILES | FN deposition inh | S100A4 inh HTS | Env fusion inh | Vif imaging | miR-122 sensor | Ecoli rRNA inh
O=C(Cn1ccccc1=S)c1ccc(Cl)c(Cl)c1 | -8 | 9 | 8 | 0 | 6 | -34*
COC(=O)c1c(C)oc(C)c1S(=O)(=O)NCC1CC1 | -3 | 0 | 6 | -1 | 97* | 15
CCC(=O)Nc1ccc(C(=O)CSc2nnc(-c3ccccc3F)n2C2CC2)cc1 | -1 | -7 | -39 | -1 | . | .
Oc1ccc(Br)cc1-c1ccnn1-c1ccccc1 | 1 | 0 | 5 | -6 | 23 | -39*
O=c1cc(-c2ccccc2Cl)oc2c([N+](=O)[O-])c(O)cc(O)c12 | -15 | 2 | 65* | -21 | 1 | -43
COc1ccc(NC(=O)N(C)C[C@@H]2Oc3c(NC(=O)Nc4ccc(C(F)(F)F)cc4)cccc3C(=O)N([C@@H](C)CO)C[C@H]2C)cc1 | . | . | ? | . | -4[16.7 µM] | -8
Cc1cccc(C)c1Nc1nnc(SC/C(O)=C(\C#N)c2nc3ccccc3[nH]2)s1 | 11 | -3 | . | -5 | 13 | -34*
COc1ccc(NC(=O)Nc2cccc3c2O[C@@H](CN(C)Cc2ccc(C(=O)Nc4ccccc4N)cc2)[C@H](C)CN([C@@H](C)CO)C3=O)cc1 | . | -6 | . | . | . | -9
COc1ccccc1-c1cnc2c(c1)C(=O)N([C@H](C)CO)C[C@@H](C)[C@H](CN(C)Cc1cncnc1)O2 | . | -2 | -7[16.7 µM] | . | 5[16.7 µM] | 1
O=C(O)c1ccc(CSc2nc3ccc(NC(=O)c4ccccc4C(=O)O)cc3s2)cc1 | -2 | 1 | 10 | -8 | -1 | -8
CN(C)C(=O)c1ccc(N=Nc2c(O)c3ccccc3[nH]c2=O)cc1 | -6 | 0 | 16 | -18 | 3 | -21*
COc1ccc(S(=O)(=O)N[C@@H]2CC[C@@H](CC(=O)O)O[C@H]2CO)cc1 | 2 | -7 | 5[16.7 µM] | . | . | 0
CNC(=O)c1cc(C(=O)c2ccc(C(F)(F)F)cc2)c[nH]1 | 0 | -1 | -1 | -12 | -1 | -3
CCOC(=O)Nc1ccc(C)cc1NC(=O)OCC | 13 | -1 | -10 | -4 | -6 | 8
O=C(C[C@@H]1C[C@H]2c3cc(NS(=O)(=O)c4ccccc4)ccc3O[C@H]2[C@@H](CO)O1)N1CCOCC1 | -2 | 111* | -10[16.7 µM] | . | 23[16.7 µM] | -2
COC(=O)c1ccc(OC)c(CSc2nnc(COc3ccc(Cl)cc3)o2)c1 | -6 | . | 60* | -2 | -2 | .
O=C(COc1ccc(C(=O)NCc2cccnc2)cc1)Nc1cccc(C(F)(F)F)c1 | . | -1 | 40 | . | -2 | -23*
CCc1ccc2oc(C(=O)NCCc3ccc(S(N)(=O)=O)cc3)cc(=O)c2c1 | 5 | -8 | 8 | 6 | 6 | -34*
